High-throughput results deposited in PubChem BioAssay by Broad Institute.
An excerpt weighted towards active compounds, which were near 2.6% of everything screened.
SR-BI DiI inh: inhibitors of mouse SR-BI mediated HDL lipid uptake; Q61009; ldlA[mSR-BI] CHO cells, DiI-HDL uptake fluorescence, 3 h; inhibition, % at 12.5 µM; 0.96% of 320,000 active; AID 488896;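 active means mean replicate inhibition of at least 70% and a set share of replicates each scoring 70 or more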
Target sequence (Q61009 whole entry, looked up): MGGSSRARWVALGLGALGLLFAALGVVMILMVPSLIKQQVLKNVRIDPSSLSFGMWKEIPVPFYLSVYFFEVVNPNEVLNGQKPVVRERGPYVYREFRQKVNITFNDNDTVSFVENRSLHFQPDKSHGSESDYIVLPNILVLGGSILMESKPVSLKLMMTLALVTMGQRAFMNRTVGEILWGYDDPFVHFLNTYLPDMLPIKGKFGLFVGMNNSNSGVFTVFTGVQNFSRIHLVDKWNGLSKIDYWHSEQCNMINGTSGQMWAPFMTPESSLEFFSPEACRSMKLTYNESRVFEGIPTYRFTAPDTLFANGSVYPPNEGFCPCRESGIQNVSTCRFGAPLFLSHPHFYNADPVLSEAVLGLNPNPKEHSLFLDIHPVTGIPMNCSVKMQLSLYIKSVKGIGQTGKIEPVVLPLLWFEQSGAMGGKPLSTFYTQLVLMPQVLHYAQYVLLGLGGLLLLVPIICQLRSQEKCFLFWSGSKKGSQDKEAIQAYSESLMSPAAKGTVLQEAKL
SR-BI DiI-HDL act: activators of SR-BI mediated HDL lipid uptake. CHO ldlA[mSR-BI] cells, DiI-HDL uptake fluorescence, 3 h; 100 = double the neutral-control signal. activation, % at 12.5 µM. 0.096% of 320,000 active. AID 504775;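 active means mean replicate activation of at least 60% and every replicate at or above 60%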
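System: CHO ldlA[mSR-BI] cells / Medium: HEPES-buffered (25 mM, pH 7.4) F12 plus 0.5% BSA / Probe or stimulus: labelled HDL, 10 µg/mL / Doses: single compound concentration, delivered by pin transfer / Schedule: 3 h, 37 °C / Measured by: DiI fluorescence, bottom read / Measure: cell-associated DiI fluorescence as measure of HDL uptake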
Xi reactivation: reactivates the inactive X chromosome in mouse fibroblasts; activation, % at 7.58 µM; 0.055% of 360,000 active; XiGFP mouse fibroblasts, % GFP-positive cells imaging, 3 d; cells co-treated with 5-aza-dC sensitizer; scaled so ellipticine positive control = 100%;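 active means mean normalized replicate activation at least 10% and every replicate at or above 10%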
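Material: SV40-immortalized XiGFP fibroblast cells, line 68-5-11 | Buffer or medium: DMEM containing 5-aza-dC | Dosing: One concentration, pinned | Times: 3 d treatment, 15 min room-temperature fixation | Controls: Ellipticine 6 µM positive control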
rRNA inh HTS: selective bacterial rRNA inhibition in E. coli | 1.6% of 350,000 active | GFP signal change (wild-type ribosome), % (no concentration beside the values) | E. coli WT GFP vs humanized-ribosome RFP mutants, fluorescence, 24 h; stronger effect = lower value; DMSO median 0, no signal -100 | AID 720706;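 active means significant combined selectivity score with lowered wild-type GFP, culture density cut under 30%, mutant RFP and density less affected; inactive means any of these conditions unmet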
PvdQ acylase: P. aeruginosa PvdQ acylase inhibition. purified PvdQ acylase, fluorescence plate reader. inhibition, % at 10 µM. 0.063% of 340,000 active. AID 488965; in the data active means inhibition above about 30%, passing the limit was not always enough
dFosB act-1: enhances mouse delta FosB homodimer DNA binding; P13346; activation, % at 25 µM; 0.99% of 340,000 active; purified delta FosB, TAMRA-CDK5 oligo fluorescence polarization; percent of positive-control signal above neutral wells;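 active means mean activation above about 17%, with every replicate also reaching it, limit read from the data, passing the limit was not always enough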
dFosB act-2: delta FosB (mouse) homodimer activation; activation, % at 24.9 µM; shares compounds with dFosB act-1; purified delta FosB, TAMRA-CDK5 oligo fluorescence polarization; normalised: neutral wells 0, positive control 100; 2,400 tested, under 10 active;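 active means highest replicate activation at or above 34% and every replicate reaching that threshold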;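 further: higher polarization means more probe DNA bound by delta FosB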
Of the large screens only hits and unclear results are named; the others gave an inactive call (follow-up assays come after a bar, where shown).

COc1cc(NC2=Nc3cccc4cccc2c34)cc(OC)c1OC	none
CCOc1ccccc1C(=O)NCC(=O)O	none (no result: Xi reactivation, rRNA inh HTS)
Cc1ccccc1Cn1cc(/C=N/n2cnnc2)c2ccccc21	none (no result: Xi reactivation, rRNA inh HTS)
Cc1cccc(OCCNc2cc(N3CCN(C)CC3)ccc2[N+](=O)[O-])c1	none (no result: Xi reactivation, rRNA inh HTS)
Cc1cccc(-n2ncc3c(=O)[nH]c(SCC(=O)N4CC(=O)Nc5ccccc54)nc32)c1	dFosB act-1 47 | dFosB act-2 inactive
O=C(CC(NC(=O)c1ccccc1Cl)c1ccccc1)NC1=NCCS1 (stereo not given)	none
Cc1cc(NC(=O)Cn2c(=O)n(Cc3ccccc3)c(=O)c3ccccc32)no1	dFosB act-1 52 (no result: Xi reactivation, rRNA inh HTS) | dFosB act-2 inactive
O=C1NCCOc2ccccc21	none (no result: SR-BI DiI inh, SR-BI DiI-HDL act, PvdQ acylase, dFosB act-1)
CCOc1ccc(S(=O)(=O)N2CCOCC2)cc1NC(=O)C1CSC2(C)CCC(=O)N12 (stereo not given)	none
O=C(CN1C(=O)NC2(CCc3ccccc3C2)C1=O)Nc1ccc(Cl)cc1F (stereo not given)	dFosB act-1 40 | dFosB act-2 inactive
CN(C)CCCN(C(=O)c1ccc(Cl)s1)c1nc2cc3c(cc2s1)OCO3	dFosB act-1 18 | dFosB act-2 inactive
Cc1ccc(NC(=O)Cn2c(=O)n(CCCCC(=O)NCc3ccco3)c(=O)c3ccccc32)cc1	dFosB act-1 31 (no result: Xi reactivation, rRNA inh HTS) | dFosB act-2 inactive
O=C(Nc1ccc(Cl)cc1)Nc1nnc(CSCc2ccc(Cl)cc2)s1	dFosB act-1 19 (no result: rRNA inh HTS) | dFosB act-2 inactive
O=C(Cn1cnc2c(nnn2Cc2ccccc2)c1=O)Nc1ccc2c(c1)OCCO2	dFosB act-1 30 | dFosB act-2 inactive
O=C(c1ccc2nc(Cc3cccc(Cl)c3)oc2c1)N1CCC(CO)CC1	none
CN(C)CC#Cc1ccc([C@@H]2[C@@H](CO)N3C(=O)CN(C(=O)c4ccc(F)cc4)C[C@H]23)cc1	none (no result: SR-BI DiI inh, SR-BI DiI-HDL act, PvdQ acylase, dFosB act-1)
COc1ccc2oc(-c3ccc(C)c(NC(=O)c4ccc(N5CCOCC5)c([N+](=O)[O-])c4)c3)nc2c1	dFosB act-1 22 (no result: Xi reactivation, rRNA inh HTS) | dFosB act-2 inactive
C#CCOCCOCCOCCNc1nc(N2CCN(C(=O)[C@H](CCCN=C(N)N)n3cc(C(N)[C@@H](C)CC)nn3)CC2)nc(N2CCN(C(=O)[C@H](CCCCN)n3cc([C@@H](N)[C@H](C)CC)nn3)CC2)n1 (stereo not given in full)	dFosB act-1 36 | dFosB act-2 inactive
CCCCn1c(N)c(N(CC(C)C)C(=O)C2CCN(S(=O)(=O)c3ccc(OCC)cc3)CC2)c(=O)[nH]c1=O	dFosB act-1 19 | dFosB act-2 inactive
COc1ccc(C(=O)CC(=O)C(=O)Nc2c(C)cccc2C)cc1	none
COc1ccccc1NC(=O)Nc1nc(CC(=O)Nc2ccc(F)cc2)cs1	dFosB act-1 27 | dFosB act-2 inactive
O=C(Cn1cc2c(n1)CCCC2)N1CCOCC1	none
CC(=O)c1cnc2c(-c3ccccc3)c(C(F)(F)F)nn2c1C	none (no result: rRNA inh HTS)
COc1ccc(C2=Nn3c(nnc3-c3cc(C)[nH]n3)SC2)cc1	none
CCOC(=O)c1cnc2c(c(C)nn2CC)c1NCCN1CCOCC1	none (no result: rRNA inh HTS)
N#Cc1ccccc1/C=N/Nc1nc(-c2ccccc2)c2cc(Cl)ccc2n1	dFosB act-1 19 (no result: SR-BI DiI inh, SR-BI DiI-HDL act, Xi reactivation) | dFosB act-2 inactive
O=C(Cn1nnc(-c2ccc(F)cc2)n1)Nc1ccc2c(c1)OCCO2	dFosB act-1 36 | dFosB act-2 inactive
COc1ccc(Cl)cc1Nc1nc(-c2cccnc2)cs1	none
CCN1C(=O)CC(N2CCN(c3cccc(OC)c3)CC2)C1=O (stereo not given)	none
COc1ccc2cc(/C=N/NC(=O)c3ccc(CN(c4cccc(Cl)c4Cl)S(C)(=O)=O)cc3)c(Cl)nc2c1	dFosB act-1 46 (no result: rRNA inh HTS) | dFosB act-2 inconclusive
Cn1cccc1-c1cc(C(=O)N/N=C/c2ccc(F)cc2)[nH]n1	none
